Calls of active or inactive are those of the source. No cut-off for these calls is given here.
Legend:
[1] = Half life of the compound in PBS buffer at pH 7.4 at 50 uM by HPLC analysis; type: physicochemical
Method in brief: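 Compound at 50 µM in PBS pH 7.4, incubated at 37 °C. Aliquots were drawn at 0, 1, 3, 6, 12, 24, 48 and 96 h and analysed by C18 reverse-phase HPLC with an acetonitrile/0.1% formic acid gradient, detected by UV at 340 nm.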

[2] = tested on: HCT-116; assay: Drug metabolism in human HCT116 cells assessed as quercetin level at 30 uM after 6 hrs by HPLC analysis; type: ADME, cell-based; details: hct-116, 6 h
Method in brief: (§1)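 MCF-7 or HCT116 cells were seeded at 2×10^5 per well and grown 24 h at 37 °C, 5% CO2, then given 30 µM conjugate. At 1, 3, 6 and 12 h cells were PBS-washed, trypsinized, sonicated and filtered. Lysates were run on C18 HPLC (UV 340 nm). Each species is reported as a percentage of integrated peak area; peaks were identified by MALDI-TOF MS.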

[3] = tested on: HCT-116; assay: Drug metabolism in human HCT116 cells assessed as quercetin sulfate level at 30 uM after 3 hrs by HPLC analysis; type: ADME, cell-based; details: hct-116, 3 h; method in brief: as §1
[4] = tested on: HCT-116; assay: Drug metabolism in human HCT116 cells assessed as quercetin-glucuronide level at 30 uM after 3 hrs by HPLC analysis; type: ADME, cell-based; details: hct-116, 3 h; method in brief: as §1
[5] = Metabolic stability in human HCT116 cells assessed as compound remaining at 30 uM after 3 hrs by HPLC analysis; type: ADME, cell-based, HCT-116; details: read-out: Stability; method in brief: as §1
[6] = Solubility of the compound in PBS buffer at 0.5 to 300 uM; type: physicochemical
Method in brief: (§2)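 DMSO stocks ([…]–10 mM) were serially diluted into PBS pH 7.4 or DMEM with 10% FBS to final 0.5, 5, 25, 50, 100, 200 µM (2% DMSO) and 300 µM (3% DMSO). Solubility was judged by forward light scattering in a laser nephelometer.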

[7] = tested on: MCF7; assay: Drug metabolism in human MCF7 cells assessed as quercetin-glucuronide level at 30 uM after 1 hr by HPLC analysis; type: ADME, cell-based; details: mcf7, 1 h; method in brief: as §1
[8] = tested on: HCT-116; assay: Drug metabolism in human HCT116 cells assessed as quercetin sulfate level at 30 uM after 12 hrs by HPLC analysis; type: ADME, cell-based; details: hct-116, 12 h; method in brief: as §1
[9] = tested on: HCT-116; assay: Drug metabolism in human HCT116 cells assessed as quercetin sulfate level at 30 uM after 1 hr by HPLC analysis; type: ADME, cell-based; details: hct-116, 1 h; method in brief: as §1
[10] = tested on: HCT-116; assay: Cytotoxicity against human HCT116 cells at 1 to 100 uM after 12 hrs by MTT assay; type: functional, cell-based
Method in brief: (§3)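 MCF-7 or HCT116 cells were seeded at 5×10^3 per well in DMEM with 10% FBS and grown 1 day at 37 °C, 5% CO2. Compounds in 1% DMSO were added at 1, 5, 10, 50, 100 or 250 µM. Viability was read by MTT after 12 h; each assay was done three times.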

[11] = tested on: MCF7; assay: Drug metabolism in human MCF7 cells assessed as quercetin-glucuronide level at 30 uM after 12 hrs by HPLC analysis; type: ADME, cell-based; details: mcf7, 12 h; method in brief: as §1
[12] = tested on: HCT-116; assay: Drug metabolism in human HCT116 cells assessed as quercetin-glucuronide level at 30 uM after 1 hr by HPLC analysis; type: ADME, cell-based; details: hct-116, 1 h; method in brief: as §1
[13] = Metabolic stability in human MCF7 cells assessed as compound remaining at 30 uM after 1 hr by HPLC analysis; type: ADME, cell-based; details: read-out: Stability; method in brief: as §1
[14] = tested on: HCT-116; assay: Drug metabolism in human HCT116 cells assessed as quercetin level at 30 uM after 1 hr by HPLC analysis; type: ADME, cell-based; details: hct-116, 1 h; method in brief: as §1
[15] = Metabolic stability in human HCT116 cells assessed as compound remaining at 30 uM after 6 hrs by HPLC analysis; type: ADME, cell-based, HCT-116; details: read-out: Stability; method in brief: as §1
[16] = tested on: HCT-116; assay: Drug metabolism in human HCT116 cells assessed as quercetin-glucuronide level at 30 uM after 12 hrs by HPLC analysis; type: ADME, cell-based; details: hct-116, 12 h; method in brief: as §1
[17] = tested on: HCT-116; assay: Drug metabolism in human HCT116 cells assessed as quercetin sulfate level at 30 uM after 6 hrs by HPLC analysis; type: ADME, cell-based; details: hct-116, 6 h; method in brief: as §1
[18] = tested on: HCT-116; assay: Drug metabolism in human HCT116 cells assessed as quercetin-glucuronide level at 30 uM after 6 hrs by HPLC analysis; type: ADME, cell-based; details: hct-116, 6 h; method in brief: as §1
[19] = Solubility of the compound in DMEM cell-free cell culture medium up to 100 uM; type: physicochemical; method in brief: as §2
[20] = tested on: MCF7; assay: Drug metabolism in human MCF7 cells assessed as quercetin sulfate level at 30 uM after 1 hr by HPLC analysis; type: ADME, cell-based; details: mcf7, 1 h; method in brief: as §1
[21] = tested on: HCT-116; assay: Drug metabolism in human HCT116 cells assessed as quercetin level at 30 uM after 12 hrs by HPLC analysis; type: ADME, cell-based; details: hct-116, 12 h; method in brief: as §1
[22] = Metabolic stability in human HCT116 cells assessed as compound remaining at 30 uM after 12 hrs by HPLC analysis; type: ADME, cell-based, HCT-116; details: read-out: Stability; method in brief: as §1
[23] = Metabolic stability in human MCF7 cells assessed as compound remaining at 30 uM after 3 hrs by HPLC analysis; type: ADME, cell-based; details: read-out: Stability; method in brief: as §1
[24] = Chemical stability of the compound in DMEM cell-free cell culture medium at 50 uM after 24 to 54 hrs by HPLC analysis; type: physicochemical
Method in brief: (§4)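 Conjugates diluted from a 10 mM DMSO stock to 50 µM final in cell-free culture medium (DMEM with 10% FBS), held at 37 °C. Samples were taken at 0, 1, 3, 6, 12, 24, 48 and 96 h, vortexed, and run on C18 reverse-phase HPLC with an acetonitrile/0.1% formic acid gradient at 1 mL/min, detected by UV at 340 nm.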

[25] = Half life of the compound in DMEM cell-free cell culture medium at 50 uM by HPLC analysis; type: physicochemical; method in brief: as §4
[26] = tested on: MCF7; assay: Drug metabolism in human MCF7 cells assessed as quercetin level at 30 uM after 12 hrs by HPLC analysis; type: ADME, cell-based; details: mcf7, 12 h; method in brief: as §1
[27] = tested on: MCF7; assay: Cytotoxicity against human MCF7 cells at 1 to 100 uM after 12 hrs by MTT assay; type: functional, cell-based; method in brief: as §3
[28] = tested on: HCT-116; assay: Drug metabolism in human HCT116 cells assessed as quercetin level at 30 uM after 3 hrs by HPLC analysis; type: ADME, cell-based; details: hct-116, 3 h; method in brief: as §1
[29] = Metabolic stability in human MCF7 cells assessed as compound remaining at 30 uM after 6 hrs by HPLC analysis; type: ADME, cell-based; details: read-out: Stability; method in brief: as §1
[30] = tested on: MCF7; assay: Metabolic stability in human MCF7 cells assessed as compound remaining at 30 uM after 12 hrs by HPLC analysis; type: ADME, cell-based; details: mcf7, 12 h; method in brief: as §1
[31] = tested on: MCF7; assay: Drug metabolism in human MCF7 cells assessed as quercetin sulfate level at 30 uM after 12 hrs by HPLC analysis; type: ADME, cell-based; details: mcf7, 12 h; method in brief: as §1
[32] = Solubility of the compound in PBS buffer at 300 uM; type: physicochemical; method in brief: as §2
[33] = Metabolic stability in human HCT116 cells assessed as compound remaining at 30 uM after 1 hr by HPLC analysis; type: ADME, cell-based, HCT-116; details: read-out: Stability; method in brief: as §1
[34] = tested on: HCT-116; assay: Drug metabolism in human HCT116 cells assessed as methyl quercetin level at 30 uM after 12 hrs by HPLC analysis; type: ADME, cell-based; details: hct-116, 12 h; method in brief: as §1
[35] = tested on: HCT-116; assay: Drug metabolism in human HCT116 cells assessed as methyl quercetin level at 30 uM after 6 hrs by HPLC analysis; type: ADME, cell-based; details: hct-116, 6 h; method in brief: as §1
[36] = tested on: HCT-116; assay: Drug metabolism in human HCT116 cells assessed as methyl quercetin level at 30 uM after 1 hr by HPLC analysis; type: ADME, cell-based; details: hct-116, 1 h; method in brief: as §1
[37] = tested on: MCF7; assay: Drug metabolism in human MCF7 cells assessed as quercetin sulfate level at 30 uM after 3 hrs by HPLC analysis; type: ADME, cell-based; details: mcf7, 3 h; method in brief: as §1
[38] = Drug degradation in DMEM cell-free cell culture medium assessed as formation of quercetin at 50 uM after 1 hr by HPLC analysis; type: physicochemical; method in brief: as §4
[39] = tested on: MCF7; assay: Drug metabolism in human MCF7 cells assessed as methyl quercetin level at 30 uM after 12 hrs by HPLC analysis; type: ADME, cell-based; details: mcf7, 12 h; method in brief: as §1
[40] = tested on: MCF7; assay: Drug metabolism in human MCF7 cells assessed as methyl quercetin level at 30 uM after 1 hr by HPLC analysis; type: ADME, cell-based; details: mcf7, 1 h; method in brief: as §1
[41] = tested on: HCT-116; assay: Drug metabolism in human HCT116 cells assessed as methyl quercetin level at 30 uM after 3 hrs by HPLC analysis; type: ADME, cell-based; details: hct-116, 3 h; method in brief: as §1

Row | Structure (SMILES) | half-life at 50 µM [1] | Stability [4] | remaining at 3 h, 30 µM [5] | solubility [6] | Stability [7] | Stability [9] | Activity [10] | Stability [11] | remaining at 1 h, 30 µM [13] | remaining at 6 h, 30 µM [15] | Stability [16] | Stability [18] | solubility [19] | Stability [20] | remaining at 12 h, 30 µM [22] | remaining at 3 h, 30 µM [23] | half-life at 50 µM [25] | Stability [26] | Activity [27] | remaining at 6 h, 30 µM [29] | also measured
1 | CC(C)OC(=O)OCOc1c(-c2ccc(O)c(O)c2)oc2cc(O)cc(O)c2c1=O | > 96 h | Stable | 76% | soluble | Stable | Stable | inactive | Stable | 92% | 71% | Stable | Stable | soluble | Stable | 65% | 49% | 54 h | Stable | Active | 4% | Stability [2]: Stable; Stability [3]: Stable; Stability [8]: Stable; Stability [12]: Stable; Stability [14]: Stable; Stability [17]: Stable; Stability [21]: Stable; Stability [24]: Stable; Stability [28]: Stable; Stability [30]: Stable; Stability [31]: Stable; solubility [32]: soluble; remaining at 1 h, 30 µM [33]: 80%
2 | CC(C)OC(=O)OCOc1cc(O)c2c(=O)c(O)c(-c3ccc(O)c(O)c3)oc2c1 | > 96 h | Stable | 34% | Insoluble | Stable | Stable | Active | Stable | 51% | 18% | Stable | Stable | soluble | Stable | 12% | 6% | 1 h | Stable | Active | 2% | Stability [34]: Stable; Stability [35]: Stable; Stability [36]: Stable; Stability [37]: Stable; Drug degradation [38]: Active; Stability [39]: Stable; Stability [30]: Stable; Stability [40]: Stable; Stability [31]: Stable; Stability [41]: Stable; remaining at 1 h, 30 µM [33]: 65%
